Experimental data pooled from the literature.
Each line is one published result; the experiments were not run side by side.
PDE4D: 3',5'-cyclic-AMP phosphodiesterase 4D (PDE4D, Homo sapiens, UniProt Q08499)
MTNR1B: Melatonin receptor type 1B (MTNR1B, Homo sapiens, UniProt P49286)

With Nc1ncc(-c2nc(N3CCOCC3)nc(N3CCOCC3)n2)c(C(F)F)n1 the remaining binding was 83% (Non-receptor tyrosine-protein kinase TNK1 (TNK1, Homo sapiens, UniProt Q13470); binding, competition with immobilised ligand; 10 µM).
With CC(C)=CCc1cc(-c2coc3cc(O)cc(O)c3c2=O)cc(O)c1O the inhibition was 100% (PDE4D; enzyme activity, inhibitor, radiometric; 50 µM).
Cc1nn(C)cc1-c1nc2c(N3CCN(Cc4ccc(Cl)cc4)CC3)c(Cl)cnc2[nH]1 has a remaining binding of 100% (Calcium/calmodulin-dependent protein kinase type 1G (CAMK1G, Homo sapiens, UniProt Q96NX5); binding, competition with immobilised ligand; 1 µM).
With COc1ccc2[nH]cc(CCNC(=O)CI)c2c1 the Emax was 92% (MTNR1B; β-arrestin recruitment, agonist; MT2; 90 min).
For CCN(CC)CCCC[C@H](NC(=O)[C@H](CC(C)C)NC(=O)[C@H](C)NC(=O)[C@H](Cc1ccccc1)NC(=O)c1ccc(C(C)(C)C)cc1)C(=O)N[C@@H](CO)C(=O)OC, the remaining binding was 95.2% (Prostaglandin E2 receptor EP4 subtype (PTGER4, Homo sapiens, UniProt P35408); ligand displacement, radioligand; 10 µM).
COc1ccc2cccc(C(CO)CNC(=O)CF)c2c1 (stereo not shown) has an Emax of 99% (MTNR1B; GTPγS binding, agonist, radiometric; cell membranes).
With COc1cc(O)ccc1/C=C/C(=O)c1ccc(O)cc1 the inhibition was -1.92% (PDE4D; enzyme activity, inhibitor, radiometric; 5 µM).
With c1ccc(C(NCCNC(c2ccccc2)c2ccccc2)c2ccccc2)cc1 the inhibition was 4% (Phospholipase A2, major isoenzyme (PLA2G1B, Sus scrofa, UniProt P00592); cell-free assay, inhibitor; 10 µM).
With CC[C@H](C)[C@@H]1NC(=O)[C@@H]2CSSC[C@H](NC(=O)[C@@H](NC(=O)CN)[C@@H](C)O)C(=O)N[C@@H](CC(N)=O)C(=O)N[C@@H]([C@@H](C)O)C(=O)N3CCC[C@H]3C(=O)NCC(=O)N[C@H]3CSSC[C@H](NC(=O)[C@H](CCSC)NC(=O)[C@H](CC(C)C)NC(=O)[C@H](CCCNC(=N)N)NC(=O)CNC(=O)CNC(=O)[C@H](CC(=O)O)NC1=O)C(=O)NCC(=O)N[C@@H](CCC(=O)O)C(=O)N[C@@H]([C@@H](C)O)C(=O)N[C@H](C(=O)N[C@H](C(=O)NCC(=O)O)C(C)C)CSSC[C@H](NC(=O)[C@H]([C@@H](C)O)NC3=O)C(=O)N[C@@H](CO)C(=O)N[C@@H](Cc1c[nH]c3ccccc13)C(=O)N1CCC[C@H]1C(=O)N[C@@H](C(C)C)C(=O)N2 the kon was 1000 to 10000 M⁻¹ s⁻¹ (Prothrombin (F2, Homo sapiens, UniProt P00734); binding, SPR).
For CC1(C)[C@@H](O)CC[C@]2(C)[C@H]3C(=O)C=C4[C@@H]5C[C@@](C)(C(=O)O)CC[C@]5(C)CC[C@@]4(C)[C@]3(C)CC[C@@H]12, the inhibition was 42.4% (PDE4D; enzyme activity, inhibitor, radiometric; 50 µM).
The kinact/KI of NC(=O)c1cccc(-c2cccc(OC(=O)NC3CCCCC3)c2)c1 is reported as 4500 M⁻¹ s⁻¹ (Liver carboxylesterase 1 (CES1, Homo sapiens, UniProt P23141); enzyme activity, inhibitor; pH 7.4).
O=C(O)c1ccccc1O has an inhibition of 3.34% (PDE4D; enzyme activity, inhibitor, radiometric; 50 µM).
COc1ncccc1-c1cnn2ccc(N3CCN(C(=O)OC(C)C)CC3)nc12 has a remaining binding of 100% (Serine/threonine-protein kinase MAK (MAK, Homo sapiens, UniProt P20794); binding, competition with immobilised ligand; 1 µM).
